IDH1 mut inh: blocks human IDH1 R132H reductase activity. AID 624101. inhibition, % at 10 µM. diaphorase/resazurin fluorescence, 60 min. O75874. hit rate 0.18% among 70,000; in the data active means inhibition above about 34%; inconclusive means no clear call, values can overlap the other calls; inactive means below about 11%;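 further: 0% = DMSO and 100% = no enzyme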
Pf Dd2 growth: blocks growth of Plasmodium falciparum Dd2 parasites; P. falciparum Dd2 growth, SYBR Green, 72 h; active compounds read low; hit rate 2.3% among 94,000; AID 1159554; activity change, % at 10 µM; in the data active means activity change below about -80%; inconclusive means no clear call, values can overlap the other calls
KDM4C inh: blocks human GASC-1 (KDM4C) demethylase activity | Q9H3R0 | GST-KDM4C 2-372, H3K9me3 peptide, LANCE TR-FRET | inhibition, % at 12.5 µM | hit rate 0.15% among 96,000 | AID 720574;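 active means mean replicate inhibition above about 25%, with at least 55% of replicates also reaching it, limit read from the data, passing the limit was not always enough; inconclusive means only one of those two conditions met; inactive means neither condition met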
Target sequence (Q9H3R0 2-372 limits assumed): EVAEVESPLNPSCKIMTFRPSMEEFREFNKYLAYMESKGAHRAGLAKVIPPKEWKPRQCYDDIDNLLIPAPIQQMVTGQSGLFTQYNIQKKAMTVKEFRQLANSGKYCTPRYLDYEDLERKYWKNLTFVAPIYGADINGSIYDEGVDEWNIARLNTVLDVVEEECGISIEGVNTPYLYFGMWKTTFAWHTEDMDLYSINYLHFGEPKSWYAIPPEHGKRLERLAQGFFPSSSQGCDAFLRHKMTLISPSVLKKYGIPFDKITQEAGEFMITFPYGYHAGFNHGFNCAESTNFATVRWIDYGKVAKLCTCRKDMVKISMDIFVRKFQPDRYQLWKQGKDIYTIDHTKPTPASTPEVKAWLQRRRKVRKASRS
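Material: N-terminal GST-fused human GASC-1 (KDM4C) fragment, residues 2-372. Input: 10 nM enzyme. Incubation: enzyme reaction 30 min, then detection 60 min, both room temperature. Doses: one test concentration per compound. Read-out basis: inhibition from TR-FRET ratio decrease. Detection: LANCE TR-FRET, excitation 340 nm, emissions 618 and 671 nm.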
T cruzi growth-1: inhibitors of T. cruzi proliferation; T. cruzi beta-gal in NIH3T3, GalScreen luminescence, 90 h; inhibition, % at 8.34 µM; hit rate 5.9% among 77,000; AID 624255;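 active means mean inhibition above about 93%, with at least 55% of replicates each passing it, limit read from the data, passing the limit was not always enough; inconclusive means only one of those two conditions holds; inactive means neither condition holds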
T cruzi growth-2: inhibitors of T. cruzi proliferation | T. cruzi beta-gal in NIH3T3, GalScreen luminescence, 90 h | hit rate 72% among 5,600 | shares compounds with T cruzi growth-1 | inhibition, % at 8.35 µM | AID 651739;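 active means mean replicate inhibition above about 95% and at least 55% of replicates individually reaching it, limit read from the data; inconclusive means only one of the two criteria is met; inactive means neither criterion is met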
T cruzi growth-3: inhibitors of T. cruzi proliferation | hit rate 21% among 5,600 | inhibition, % at 2.09 µM | T. cruzi beta-gal in NIH3T3, GalScreen luminescence, 90 h | shares compounds with T cruzi growth-1 | AID 651740;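 active means mean inhibition above about 95%, with at least 55% of replicates also reaching it, limit read from the data; inconclusive means meets just one of the two conditions; inactive means meets neither condition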;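 further: plate controls were neutral control median for no effect and positive control median for full effect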
3T3 cytotox: NIH/3T3 (mouse) viability loss; shares compounds with T cruzi growth-1; NIH/3T3 viability, CellTiter-Glo ATP luminescence, 90 h; cytotoxicity (signal decrease), % at 8.35 µM; hit rate 14% among 5,600; AID 651742;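 active means mean signal decrease across replicates above about 35% based on untreated-well scatter, with enough replicates individually passing, limit read from the data; inconclusive means no rule stated though some were filed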;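 further: 0% = median of neutral control wells and 100% = median of positive control wells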
3T3 cytotox 2: kills mouse NIH/3T3 fibroblasts; NIH/3T3 viability, CellTiter-Glo ATP luminescence, 90 h; inhibition, % at 24.9 µM; shares compounds with T cruzi growth-1; AID 651744; hit rate 56% among 5,600;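 active means mean loss of cell viability signal at or above a set limit, and enough replicates individually reaching it; inconclusive means meets only the mean limit or only the replicate share; inactive means meets neither condition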;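 further: 0% = median of neutral control wells and 100% = median of positive control wells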
Starred values were filed as active, the others as inactive; u = inconclusive; x = not tested or not shown; ! = not confirmed by another sample. Hits are enriched below; roughly 5.8% of the tested compounds scored in any of these assays.

SMILES	IDH1 mut inh	Pf Dd2 growth	KDM4C inh	T cruzi growth-1	T cruzi growth-2	T cruzi growth-3	3T3 cytotox	3T3 cytotox 2
OC[C@H]1[C@H](c2ccc(-c3cccnc3)cc2)[C@@H]2CN(Cc3ccccn3)CCCCN12	x	-12.8	0.6	u	106.0*	68.1	-8.8	-2.6
C[C@@H]1CN([C@@H](C)CO)S(=O)(=O)c2ccc(C3=CCCC3)cc2O[C@H]1CN(C)C(=O)C1CCCCC1	x	-22.4	-0.7	u	90.7	60.2	26.2	41.2*
O=C(C[C@@H]1CC[C@H]2[C@@H](COC[C@H](O)CN2C(=O)c2ccncc2)O1)NC1CCC1	x	-6.4	-0.6	60.3	x	x	x	x
O=C(C[C@@H]1CC[C@H](NC(=O)Nc2cccc(F)c2)[C@@H](CO)O1)NCC1CCCCC1	0.1	-3.9	1.1	x	x	x	x	x
Cc1cccc(S(=O)(=O)N2CCCCN3[C@H](C2)[C@H](c2ccc(C#CC4CC4)cc2)[C@@H]3CO)c1	x	-15.6	-0.2	108.4*	108.9*	98.4*	13.4	64.7*
C[C@@H]1CN([C@H](C)CO)C(=O)c2cc(NC(=O)C3CCCCC3)ccc2O[C@H]1CN(C)Cc1ccc(-c2ccccc2)cc1	3.0	-10.3	0.1	u	107.8*	-4.9	3.7	39.2*
[N-]=[N+]=NCc1ccccc1C[C@]1(C(=O)NCCN2CCOCC2)COC(c2ccc(OCCCO)cc2)=N1	-0.2	x	x	x	x	x	x	x
C[C@H](CO)N1C[C@H](C)[C@H](CN(C)Cc2ccc(-c3ccccc3)cc2)Oc2ccc(NC(=O)NC3CCCCC3)cc2C1=O	-0.9	12.7	-2.1	111.0*	104.2*	18.8	12.7	47.0*
CCC(=O)N1CCCCN2[C@H](CO)[C@H](c3ccc(C#Cc4ccccc4)cc3)[C@@H]2C1	x	-13.8	-0.7	117.0*	103.8*	85.0	51.5*	58.0*
CCCC#Cc1ccc([C@H]2[C@@H](CO)N(C(=O)C3CCC3)[C@H]2C#N)cc1	x	-14.9	-2.4	x	x	x	x	x
CC(=O)N(C)C[C@@H]1Oc2cc(C#CC3CCCC3)ccc2S(=O)(=O)N([C@@H](C)CO)C[C@@H]1C	x	-39.9	0.0	87.5	x	x	x	x
C[C@H](CO)N1C[C@H](C)[C@@H](CN(C)Cc2ccc(Oc3ccccc3)cc2)Oc2c(NS(=O)(=O)c3ccc(Cl)cc3)cccc2C1=O	x	-48.3	-1.9	102.3*	u	77.1	21.5	100.5*
C[C@@H]1CN([C@@H](C)CO)C(=O)CCCn2cc(nn2)CO[C@@H]1CN(C)C(=O)c1ccc(N2CCN(C)CC2)cc1	0.9	-16.1	0.4	9.3	x	x	x	x
CC(=O)c1cc(C)ccc1OC(=O)CCN1C(=O)c2ccccc2C1=O	1.2	x	x	x	x	x	x	x
Cc1ccc(-c2ccc([C@@H]3[C@H]4CN(C(=O)c5ccc(F)cc5)CCCCN4[C@H]3CO)cc2)cc1	x	7.5	1.6	110.9*	103.1*	65.9	31.9	84.6*
CC(=O)N(C)C[C@@H]1Oc2cc(C#CCN(C)C)ccc2S(=O)(=O)N([C@H](C)CO)C[C@H]1C	0.6	14.5	17.3	67.3	x	x	x	x
CCCNC(=O)N(C)C[C@@H]1Oc2ncc(C#CC3CC3)cc2C(=O)N([C@H](C)CO)C[C@@H]1C	x	37.9	-0.3	11.2	x	x	x	x
C[C@H](CO)N1C[C@H](C)[C@H](CN(C)C)Oc2c(NC(=O)CCCCCC(=O)Nc3ccccc3N)cccc2C1=O	x	21.7	0.1	x	x	x	x	x
C[C@@H](NC(=O)C[C@H]1C[C@@H]2c3cc(NC(=O)CC4CC4)ccc3O[C@@H]2[C@H](CO)O1)c1ccccc1	0.1	-3.7	0.9	-32.2	x	x	x	x
CN1C(=O)c2cc(NC(=O)Cc3cccs3)ccc2OC[C@H]2O[C@H](CC(=O)N[C@H]3CCN(Cc4ccccc4)C3)CC[C@@H]21	x	x	0.6	104.8*	u	65.9	-23.5	-46.5
COc1ccccc1S(=O)(=O)N(C)C[C@H]1Oc2cc(C#CCC3CCCC3)ccc2S(=O)(=O)N([C@H](C)CO)C[C@H]1C	x	-67.1	26.0*	127.3*	87.3	110.3*	9.8	19.6

High-throughput results as filed in PubChem BioAssay.
